Source: ChEMBL document CHEMBL1155551, “First synthesis and antiprotozoal activities of divinyl sulfone-modified carbohydrates” (Bioorg Med Chem Lett, 2010)

Tests used:
Entamoeba histolytica = experiment: Antiprotozoal activity against Entamoeba histolytica after 24 hrs by trypan blue assay; assay type: functional, organism-based
How it was run: (§1)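 Trophozoites kept in TYIS-33 medium, E. histolytica at 37 °C and E. invadens at 25 °C. About 5 × 10⁵ cells/mL exposed to compounds (10 mM stocks in DMSO) for 24 h, with DMSO as negative and metronidazole as positive control. Cells washed in PBS; live cells counted by hemocytometer with trypan blue. IC50 fitted from at least three experiments, each in triplicate.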

Entamoeba invadens = experiment: Antiprotozoal activity against Entamoeba invadens after 24 hrs by trypan blue assay; assay type: functional, organism-based; how it was run: as §1
MCF7 = experiment: Cytotoxicity against human MCF7 after 36 hrs by MTT assay; assay type: cell-based; settings: mcf7, 48 h, in the assay text read “48 hrs” for “36 hrs”
How it was run: (§2)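 MCF7 or AH927 cells seeded at 2 × 10³ per well under 5% CO2, 37 °C. After 36 h, compound added at concentrations ranging from 0 to 100, with untreated wells as control. Viability read by MTT after 48 h of treatment.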

[1] = Cytotoxicity against cat AH927 after 36 hrs by MTT assay; settings: Felis catus, 48 h, in the assay text read “48 hrs” for “36 hrs”; how it was run: as §2

Row | Structure (SMILES) | IC50 (Entamoeba histolytica) [µM] | IC50 (Entamoeba invadens) [µM] | Activity (MCF7) | Activity [1]
1 | C=CS(=O)(=O)C1=C[C@@H](OC)O[C@@H]1COC(c1ccccc1)(c1ccccc1)c1ccccc1 | 37.9 | 25 | – | –
2 | C=CS(=O)(=O)C1=C[C@H](OC)O[C@@H]1COCc1ccccc1 | 19.5 | 9.3 | Non-toxic | Non-toxic
3 | C=CS(=O)(=O)C1=C[C@@H](OC)O[C@@H]1COCc1ccccc1 | 24.4 | 30.1 | – | –
4 | C=CS(=O)(=O)C1=C[C@H](OC)O[C@@H]1COC(c1ccccc1)(c1ccccc1)c1ccccc1 | 32.9 | 17 | – | –
5 | Cc1ncc([N+](=O)[O-])n1CCO [METRONIDAZOLE] | 2.5 | 3 | – | –
